The term IC50 denotes the point on the concentration scale where inhibition reaches its midpoint. Lower therefore signals higher potency.

Drawing on ChEMBL document CHEMBL4251682, “Nitric Oxide Inhibitory Sesquiterpenoids and Its Dimers from Artemisia freyniana” (J Nat Prod, 2018), this text covers IC50 and Activity for four compounds.

In data set [1] the test system is DU-145. Kind of data set: Cytotoxicity against human DU145 cells by MTT assay. It is filed as functional, cell-based. Summed up:
(§1)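 MTT-based growth inhibition of HCT116 and DU145 cells following an established protocol, with taxol as positive control.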
(Tetrazolium dyes change colour on reduction, which living cells bring about.)

Data set [2] has as its system HCT-116. Kind of data set: Cytotoxicity against human HCT116 cells by MTT assay. The format is functional, cell-based. Summed up:
as §1

For data set [3], the system named is RAW264.7. The experiment in a line: Cytotoxicity against mouse RAW264.7 cells assessed as effect on cell viability at 50 uM by MTT assay. The format is cell-based. The conditions noted are these: raw264.7, 50 µM.
Data set [4] relates to RAW264.7. The experiment in a line: Inhibition of LPS-induced nitric oxide production in mouse RAW264.7 cells after 24 hrs by Griess assay. The format is functional, cell-based. The settings on record: RAW264.7, 24 h. (Griess reagent forms a coloured azo dye with nitrite.)

With `C=C(C(=O)O)[C@H]1C[C@@]23O[C@@]2(C)CCC[C@]3(C)C[C@@H]1OC(C)=O`, the concentration for half-maximal inhibition (IC50) in data set [1] and in data set [2] was greater than 50 µM each time. Further, in data set [3], the Activity entry is “Non-Toxic”.

Regarding `C=C(C(=O)O)[C@@H]1CC=C2[C@H](O)CC[C@H](C)[C@@]2(C)C1`, the IC50 in data set [1] was greater than 50 µM; in data set [2] it was greater than 50 µM; in data set [4] it was 18.9 µM. The Activity result in data set [3] is on record as “Non-Toxic”.

Consider `C=C(C(=O)O)[C@@H]1C[C@@H]2O[C@@]23CCC[C@H](C)[C@@]3(C)C1`, for which the IC50 in data set [1] was greater than 50 µM; in data set [2] it was greater than 50 µM; in data set [4], 10.8 µM. Besides, the Activity entry in data set [3] was “Non-Toxic”.

With `C[C@@H]1C[C@H]2[C@@H]3CCC4=CC(=O)C=C[C@]4(C)[C@@]3(F)[C@@H](O)C[C@]2(C)[C@@]1(O)C(=O)CO` [DEXAMETHASONE], in data set [4], the IC50 worked out at 10.7 µM.
